# Published values collected from several papers.
# Each line is one published result; the experiments were not run side by side.
# Maob: Amine oxidase [flavin-containing] B (Maob, Rattus norvegicus, UniProt P19643)
# NMUR1: Neuromedin-U receptor 1 (NMUR1, Homo sapiens, UniProt Q9HB89)
# ALPI: Intestinal-type alkaline phosphatase (ALPI, Bos taurus, UniProt P19111)
# GRM2: Metabotropic glutamate receptor 2 (GRM2, Homo sapiens, UniProt Q14416)
# LCK: Tyrosine-protein kinase Lck (LCK, Homo sapiens, UniProt P06239)
# MAP2K4: Dual specificity mitogen-activated protein kinase kinase 4 (MAP2K4, Homo sapiens, UniProt P45985)
# EPHX2: Bifunctional epoxide hydrolase 2 (EPHX2, Homo sapiens, UniProt P34913)
SMILES,target,effect on,action,method,pH,notes,IC50 [nM]
O=C1N=C(Nc2ccccc2)S/C1=C\c1ccccc1OCc1cn(Cc2ccccc2Br)nn1,"Aldo-keto reductase family 1 member B1 (AKR1B1, Homo sapiens, UniProt P15121)",enzyme activity,inhibitor,absorbance,pH 6.2,,37000
CC(=NN=C1CS(=O)(=O)N(C)c2ccccc21)c1cc(C)cs1,Maob,enzyme activity,inhibitor,fluorescence,,,3830
CC(C)C[C@H](NC(=O)[C@H](Cc1ccccc1)NC(=O)[C@@H](N)Cc1ccc(O)cc1)C(=O)N[C@@H](Cc1ccccc1)C(=O)N[C@@H](CCCNC(=N)N)C(=O)N1CCC[C@H]1C(=O)N[C@@H](CCCNC(=N)N)C(=O)N[C@@H](CC(N)=O)C(N)=O,NMUR1,ligand displacement,,radioligand,,cell membranes,0.66
CCCCCCCCN1CC2=C(C1=O)C(c1ccc(O)cc1)NC(=O)N2 (centres unmarked),ALPI,enzyme activity,inhibitor,absorbance,,,8230
COc1ccc(-c2nsc(NC(=O)[C@@H]3C[C@H]3C)c2C)cc1,GRM2,calcium signal,antagonist,,,,> 12500
O=C1NC2=C(C(=O)N(Cc3ccc(F)cc3)C2)C(c2ccccc2O)N1 (centres unmarked),ALPI,enzyme activity,inhibitor,absorbance,,,1270
CC(=NN=C1CS(=O)(=O)N(C)c2ccccc21)c1ccc([N+](=O)[O-])s1,Maob,enzyme activity,inhibitor,fluorescence,,,1250
O=C1NC2=C(C(=O)N(Cc3ccc(F)cc3)C2)C(c2ccc(O)cc2)N1 (centres unmarked),ALPI,enzyme activity,inhibitor,absorbance,,,4760
CC(C)(C)n1nc(-c2cnc3cc(OC4CC4)ccc3c2)c(C(N)=O)c1N,"Mitogen-activated protein kinase kinase kinase 10 (MAP3K10, Homo sapiens, UniProt Q02779)",cell-free assay,,,,,> 10000
Cn1ccc(COc2cnc(C(N)=O)cc2-c2ccc(F)cc2)n1,GRM2,ion flux,antagonist,,,,58
CC(=NN=C1CS(=O)(=O)N(C)c2ccccc21)c1cccs1,Maob,enzyme activity,inhibitor,fluorescence,,,1980
COc1ccc(-c2cc(C(N)=O)ncc2OCc2noc(C)n2)c(F)c1,GRM2,ion flux,antagonist,,,,158
O=C1NC2=C(C(=O)N(c3ccc(F)cc3)C2)C(c2ccccc2O)N1 (centres unmarked),ALPI,enzyme activity,inhibitor,absorbance,,,6540
COc1ccc(-c2cc(C(N)=O)ncc2OCc2ccc(F)nc2)c(F)c1,GRM2,ion flux,antagonist,,,,74
COc1cc2nccc(Oc3ccc(NC(=O)c4cc5c(n(-c6ccccc6)c4=O)CCCC5=O)nc3)c2cc1OC,LCK,enzyme activity in cells,inhibitor,ATP luminescence,,,> 100
CNC(=O)c1cc2c(Oc3ccc(NC(=O)C4(C(=O)Nc5ccc(F)cc5)CC4)cc3)ccnc2cc1OC,LCK,enzyme activity,inhibitor,radiometric,,,12
CN1CCN(c2ccc(Nc3ncc4cc(C#N)c(=O)n(C5CCCC5)c4n3)cc2)CC1,"MAP/microtubule affinity-regulating kinase 4 (MARK4, Homo sapiens, UniProt Q96L34)",enzyme activity,inhibitor,,,,403
CN(C)CC#Cc1ccc2[nH]c3c(c2c1)-c1nc(N)ncc1CCC3,MAP2K4,enzyme activity,inhibitor,radiometric,,,> 10000
COc1ccc(-c2cc(C(N)=O)ncc2OCc2cnc(OC)nc2)c(F)c1,GRM2,ion flux,antagonist,,,,261
CC(=NN=C1CS(=O)(=O)N(C)c2ccccc21)c1cc(C)sc1C,Maob,enzyme activity,inhibitor,fluorescence,,,2610
O=C(CCCCCCCCc1ccc(O)c(O)c1)c1c(O)cccc1O,EPHX2,enzyme activity,inhibitor,fluorescence,,,25900
COc1ccc(-c2cc(C(N)=O)ncc2OCc2ccn(C)n2)c(F)c1,GRM2,ion flux,antagonist,,,,21
O=C1NC2=C(C(=O)N(c3ccc(Cl)cc3)C2)C(c2ccccc2O)N1 (centres unmarked),ALPI,enzyme activity,inhibitor,absorbance,,,2940
O=c1[nH]c2c(Br)cccc2n1C1CCN(S(=O)(=O)c2ccc(I)cc2)CC1,"N-glycosylase/DNA lyase (OGG1, Homo sapiens, UniProt O15527)",enzyme activity,inhibitor,,,,14000
Oc1c2ccccc2c2c3c(cccc13)N=N2,"Tyrosine-protein kinase JAK2 (JAK2, Homo sapiens, UniProt O60674)",enzyme activity,inhibitor,,,,736
CCN1CCN(Cc2ccc(NC(=O)Nc3ccc(Oc4cc(NC)ncn4)cc3)cc2C(F)(F)F)CC1,MAP2K4,enzyme activity,inhibitor,ADP detection,,,40000
O=C(Cc1ccc(Nc2ncnc3[nH]ccc23)cc1)Nc1ccc(F)c(Cl)c1,"Proto-oncogene tyrosine-protein kinase receptor Ret (RET, Homo sapiens, UniProt P07949)",enzyme activity,inhibitor,mobility shift,,,> 20000
COc1ccc(N2CC3=C(C2=O)C(c2ccccc2O)NC(=O)N3)cc1 (centres unmarked),ALPI,enzyme activity,inhibitor,absorbance,,,4870
Cc1ccc(C(=O)Nc2ccc(Oc3cc4cnn(C)c4cc3-c3cn[nH]c3)c(F)c2)c(=O)n1-c1ccc(F)cc1,"Proto-oncogene tyrosine-protein kinase receptor Ret (RET, Homo sapiens, UniProt P07949, C634W)",phosphorylation in cells,inhibitor,western blot,,,2000
CC(C)C[C@H](NC(=O)[C@H](Cc1ccccc1)NC(=O)[C@H](Cc1ccc(O)cc1)NC(=O)CNC(=O)[C@H](CCCNC(=N)N)NC(=O)[C@H](CO)NC(=O)[C@H](CCC(N)=O)NC(=O)[C@H](CO)NC(=O)[C@H](C)NC(=O)[C@H](Cc1ccccc1)NC(=O)[C@@H]1CCCN1C(=O)[C@H](CO)NC(=O)[C@H](CCC(N)=O)NC(=O)[C@H](Cc1ccccc1)NC(=O)[C@H](CCC(=O)O)NC(=O)[C@H](CCC(=O)O)NC(=O)[C@H](CC(=O)O)NC(=O)[C@@H](NC(=O)[C@H](CCCNC(=N)N)NC(=O)[C@@H](N)Cc1ccccc1)C(C)C)C(=O)N[C@@H](Cc1ccccc1)C(=O)N[C@@H](CCCNC(=N)N)C(=O)N1CCC[C@H]1C(=O)N[C@@H](CCCNC(=N)N)C(=O)N[C@@H](CC(N)=O)C(N)=O,NMUR1,ligand displacement,,radioligand,,cell membranes,0.11
CCC(C)(O)C(=O)N1CCC(NC(=O)Nc2ccc(OC(F)(F)F)c(F)c2)CC1 (centres unmarked),EPHX2,enzyme activity,inhibitor,,,,0.09
COc1ccc2c(Oc3ccc4c(C(=O)Nc5ccccc5N)cccc4c3)ccnc2c1,LCK,enzyme activity,inhibitor,,,,> 500
CC12CC3(C)CC(C)(C1)CC(NC(=O)Nc1ccccc1F)(C2)C3,EPHX2,enzyme activity,inhibitor,fluorescence,,,94.3
CN1c2ccccc2C(=NN=Cc2cc3ccc(Cl)cc3nc2Cl)CS1(=O)=O,Maob,enzyme activity,inhibitor,fluorescence,,,1210
O=C(Nc1ccccc1F)NC12CC3CC(CC(C3)C1)C2,EPHX2,enzyme activity,inhibitor,fluorescence,,,3.7
COc1ccc(-c2cc(C(N)=O)ncc2OCc2ccnc(C)c2)c(F)c1,GRM2,ion flux,antagonist,,,,59
O=C(Nc1ccccc1)NC12CC3CC(CC(C3)C1)C2,EPHX2,enzyme activity,inhibitor,fluorescence,,,16.5
Cc1cnc(-c2ccc(-c3ccc(NC(=O)Nc4c(F)cc(F)cc4F)cc3F)c3c2C(=O)NC3)[nH]1,LCK,enzyme activity,inhibitor,,,,0.7
